Tests used:
[1] = Selectivity index, ratio of ED50 for human KB cells to IC50 for Plasmodium falciparum D6; type: functional
Procedure, shortened: (§1)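 Selectivity index computed as ED50 in KB cells (SRB survival assay) divided by IC50 against the P. falciparum clone from [3H]hypoxanthine incorporation, both fitted by nonlinear regression.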

[2] = Cytotoxicity against human KB cells by SRB assay; type: cell-based; conditions: read-out: ED50 (the source's name)
Procedure, shortened: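 Human oral epidermoid carcinoma KB cells stained with sulforhodamine B; ED50 from nonlinear regression of percent survival against compound concentration. ED50 of 50 µM or above taken as noncytotoxic; extract values in µg/mL.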

[3] = system: Plasmodium falciparum; experiment: Antimalarial activity against Plasmodium falciparum W2 by [3H]hypoxanthine uptake; type: functional, organism-based
Procedure, shortened: (§2)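 Cultured P. falciparum clones tested, parasite-specific [3H]hypoxanthine incorporation measured; zero-drug wells set as 100% incorporation. IC50 (50% inhibition of incorporation) fitted by nonlinear regression; pure compounds with IC50 < 10 µg/mL counted as active. Extract values expressed in µg/mL.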

[4] = system: Plasmodium falciparum; experiment: Antimalarial activity against Plasmodium falciparum D6 by [3H]hypoxanthine uptake; type: functional, organism-based; procedure, shortened: as §2
[5] = Selectivity index, ratio of ED50 for human KB cells to IC50 for Plasmodium falciparum W2; type: functional; procedure, shortened: as §1

Row | SMILES | Selectivity Index [1] | CC50 [2] [µM] | IC50 [3] [µM] | IC50 [4] [µM] | Selectivity Index [5]
1 | COC1=CC(=O)C=C(OC)C1(O)CC(C)=O | 4 | 169 | 23 | 42.2 | 7.3
2 | CC(C)(O)[C@@H]1CC[C@]2(C)CC[C@]3(C)[C@H](CC[C@@H]4[C@@]5(C)CC[C@@H](O)C(C)(C)[C@@H]5CC[C@]43C)[C@@H]12 | >4.5 | > 90 | 19.1 | 19.8 | >4.7
3 | CCN(CC)CCCC(C)Nc1ccnc2cc(Cl)ccc12 (stereo unspecified) [CHLOROQUINE] |  | 30.8 |  |  | 
4 | COc1cc([C@@H]2Oc3cc4ccc(=O)oc4cc3O[C@H]2CO)cc(O)c1O [GREWIN] | >9.6 | > 108 | 5.5 | 11.2 | >19.7
5 | CC1(C)CC[C@]2(C(=O)O)CC[C@]3(C)C(=CC[C@@H]4[C@@]5(C)C[C@@H](O)[C@H](O)C(C)(C)[C@@H]5CC[C@]43C)[C@@H]2C1 [MASLINIC ACID] | 2.4 | 51.5 | 8.6 | 21.1 | 5.9
6 | COc1cc([C@@H]2Oc3cc(/C=C/CO)cc(OC)c3O[C@H]2CO)cc(OC)c1O [NITIDANIN] | >4.6 | > 99 | 18.4 | 21.2 | >5.4

Reference: ChEMBL document CHEMBL1157285, “Antimalarial compounds from Grewia bilamellata” (J Nat Prod, 2006)
